Assay results taken from ChEMBL document CHEMBL5154945, “Discovery and Optimization of Pyrrolopyrimidine Derivatives as Selective Disruptors of the Perinucleolar Compartment, a Marker of Tumor Progression toward Metastasis” (J Med Chem, 2022).

Columns and labels:
[1] = system: PC-3M; experiment: Anticancer activity in human PC-3M cells expressing PTB/GFP fusion protein assessed as perinucleolar compartment disassembly and measured after 24 hrs by Hoechst 33342 staining based microscopic method; assay type: functional, cell-based
Procedure, shortened: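 Imaged by high-content microscopy. Nuclei with PNC spots ≥3 and >0 scored positive. PNC prevalence % = PNC-positive nuclei/total nuclei ×100, normalized to DMSO (0% activity) and 0% PNC (−100%). IC50 from concentration-response.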

[2] = Permeability of the compound at pH 7.4 incubated for 30 mins by UV plate reader based PAMPA assay; details: for permeability: pampa, pH 7.4, 0.5 h; for Papp at 0.5 h: PAMPA, pH 7.4
[3] = Microsomal stability in CD1 mouse liver microsomes assessed as half life measured upto 60 mins in presence of NADPH by LC-MS analysis; details: for t1/2: mouse, microsomes, 1 h; for half-life at 1 h: CD1, mouse, liver microsomes

SMILES: N=c1c2c(-c3ccccc3)c(-c3ccccc3)n(Cc3ccc(S(N)(=O)=O)cc3)c2ncn1CC1CCOCC1
- IC50 ([1]; read-out: pIC50 (converted)): 25.1 µM
- permeability [2]: < 1 10^-6 cm/s
- t1/2 [3]: 8.3 min

SMILES: N=c1c2c(-c3ccccc3)c(-c3ccccc3)n(Cc3ccccc3)c2ncn1CCCN1CCN(c2ccccc2)CC1
- IC50 ([1]; read-out: pIC50 (converted)): 23.4 µM
- permeability [2]: > 1000 10^-6 cm/s
- t1/2 [3]: 14 min

SMILES: COc1ccc(CCn2cnc3c(c(-c4ccccc4)c(-c4ccccc4)n3Cc3ccccc3)c2=N)cc1OC
- IC50 ([1]; read-out: IC50): 25.1 µM
- IC50 ([1]; read-out: pIC50 (converted)): 25.1 µM
- permeability [2]: 1196.9 10^-6 cm/s
- t1/2 [3]: 12.1 min

SMILES: CO[C@H]1CC[C@H](n2cnc3c(c(-c4ccccc4)c(-c4ccccc4)n3Cc3ccccc3)c2=N)CC1
- IC50 ([1]; read-out: pIC50 (converted)): 0.251 µM

SMILES: CCOC(CCCn1cnc2c(c(-c3ccccc3)c(-c3ccccc3)n2Cc2ccccc2)c1=N)OCC
- IC50 ([1]; read-out: pIC50 (converted)): 23.4 µM
- permeability [2]: > 1000 10^-6 cm/s
- t1/2 [3]: 4.3 min

SMILES: N=c1c2c(-c3ccccc3)c(-c3ccccc3)n(Cc3ccc(OC(F)(F)F)cc3)c2ncn1[C@H]1CC[C@H](O)CC1
- IC50 ([1]; read-out: pIC50 (converted)): 0.631 µM
- permeability [2]: 1246.89 10^-6 cm/s
- half-life at 1 h [3]: 120 min

SMILES: N=c1c2c(-c3ccccc3)c(-c3ccccc3)n(CC3CC3)c2ncn1CC1CCOCC1
- IC50 ([1]; read-out: pIC50 (converted)): 33.9 µM
- permeability [2]: > 1000 10^-6 cm/s
- t1/2 [3]: 16.3 min

SMILES: N=c1c2c(-c3ccccc3)c(-c3ccccc3)n(Cc3ccccc3)c2ncn1CC1COC1
- IC50 ([1]; read-out: IC50): > 20 µM
- Papp at 0.5 h [2]: 7.2 ×10⁻⁶ cm/s
- half-life at 1 h [3]: 113 min

SMILES: CCO/C=N/c1c(C#N)c(-c2ccccc2)c(-c2ccccc2)n1Cc1ccccc1
- IC50 ([1]; read-out: IC50): > 20 µM

SMILES: N=c1c2c3c(n(CCc4ccccc4)c2ncn1C1CCOCC1)CCCC3
- IC50 ([1]; read-out: IC50): > 20 µM

SMILES: N=c1c2c(-c3ccccc3)c(-c3ccccc3)n(Cc3ccccc3)c2ncn1C1CCN(Cc2ccccc2)CC1
- IC50 ([1]; read-out: pIC50 (converted)): 5.01 µM
- t1/2 [3]: 32.2 min

SMILES: O[C@H]1CC[C@H](Nc2ncnc3c2c(-c2ccccc2)c(-c2ccccc2)n3Cc2ccccc2)CC1
- IC50 ([1]; read-out: IC50): > 20 µM

SMILES: N=c1c2c(-c3ccccc3)c(-c3ccccc3)n(CC3CCCCC3)c2ncn1[C@H]1CC[C@H](O)CC1
- IC50 ([1]; read-out: pIC50 (converted)): 2.75 µM

SMILES: COc1ccc(-c2c(-c3ccc(OC)cc3)n(Cc3ccccc3)c3ncn([C@H]4CC[C@H](O)CC4)c(=N)c23)cc1
- IC50 ([1]; read-out: IC50): > 20 µM
- permeability [2]: 196 10^-6 cm/s

SMILES: N=c1c2c(-c3ccccc3)c(-c3ccccc3)n(CC3CCCCC3)c2ncn1C1CCOCC1
- IC50 ([1]; read-out: pIC50 (converted)): 2 µM

SMILES: CO[C@H]1CC[C@H](n2cnc3c(c(-c4ccccc4)c(-c4ccccc4)n3Cc3ccc(OC(F)(F)F)cc3)c2=N)CC1
- IC50 ([1]; read-out: pIC50 (converted)): 1.1 µM

SMILES: N=c1c2c(-c3ccccc3)c(-c3ccccc3)n(Cc3ccccc3)c2ncn1CCN
- IC50 ([1]; read-out: IC50): > 20 µM
- permeability [2]: 164.7 10^-6 cm/s

SMILES: N=c1c2c(-c3ccccc3)c(-c3ccccc3)n(Cc3ccc(S(N)(=O)=O)cc3)c2ncn1CCCO
- permeability [2]: < 1 10^-6 cm/s
- t1/2 [3]: 26.7 min

SMILES: COc1ccc(Cn2c(-c3ccccc3)c(-c3ccccc3)c3c(=N)n(C4CCOCC4)cnc32)cc1
- IC50 ([1]; read-out: pIC50 (converted)): 0.174 µM

SMILES: OCCCNc1ncnc2c1c(-c1ccccc1)c(-c1ccccc1)n2Cc1ccccc1
- IC50 ([1]; read-out: IC50): > 20 µM

SMILES: N=c1c2c(-c3ccc4c(c3)OCO4)c(-c3ccc4c(c3)OCO4)n(Cc3ccccc3)c2ncn1C1CCOCC1
- IC50 ([1]; read-out: IC50): > 20 µM

SMILES: N=c1c2c(-c3ccccc3)c(-c3ccccc3)n(CCc3ccccc3)c2ncn1C[C@@H]1CCCC[C@H]1O (relative stereo)
- IC50 ([1]; read-out: IC50): 2.72 µM
- IC50 ([1]; read-out: pIC50 (converted)): 0.955 µM
- t1/2 [3]: 4.3 min

SMILES: N=c1c2c(-c3ccccc3)c(-c3ccccc3)n(Cc3ccc(OC(F)(F)F)cc3)c2ncn1CCCO
- IC50 ([1]; read-out: pIC50 (converted)): 4.37 µM
- permeability [2]: > 1000 10^-6 cm/s

SMILES: N=c1c2c(-c3ccccc3)c(-c3ccccc3)n(CC3CCCCC3)c2ncn1CCCO
- IC50 ([1]; read-out: pIC50 (converted)): 26.9 µM
- permeability [2]: > 1000 10^-6 cm/s

SMILES: COc1ccc(-c2c(-c3ccc(OC)cc3)n(Cc3ccccc3)c3ncn(CCCO)c(=N)c23)cc1
- IC50 ([1]; read-out: IC50): > 20 µM
- Papp at 0.5 h [2]: > 1000 ×10⁻⁶ cm/s

SMILES: COc1ccc(-c2c(-c3ccc(OC)cc3)n(Cc3ccccc3)c3ncn([C@H]4CC[C@H](OC)CC4)c(=N)c23)cc1
- IC50 ([1]; read-out: IC50): > 20 µM
- permeability [2]: > 1000 10^-6 cm/s
